Data published in PubChem BioAssay AID2295 (NMMLSC, 2010).
pEC50, pKi: −log10 of the molar value. The source made the active and inactive calls.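 How the source made its calls: active means EC50 of 30 microM or lower, as activator or inhibitor; inactive means the rest.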

Target: Regulator of G-protein signaling 4 (Homo sapiens) (UniProt P49798)
Test: RGS4-Galphao binding modulators, SAR follow-up, biochemical, multiplexed bead flow cytometry, SAR compounds (AID 2295)
Conditions: bead-based flow cytometry, RGS4-AF488 Galphao binding
In short: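 System: streptavidin bead-bound biotinylated RGS4, multiplexed bead sets; medium: pH 8.0 HEPES buffer; compound: 9 points, threefold dilution steps; schedule: 30-90 min incubation at room temperature; signal: flow cytometry, median green (AlexaFluor488) fluorescence per bead set; controls: DMSO wells high, beads lacking RGS low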

Sequence of Regulator of G-protein signaling 4 (Homo sapiens) (P49798 whole entry, looked up): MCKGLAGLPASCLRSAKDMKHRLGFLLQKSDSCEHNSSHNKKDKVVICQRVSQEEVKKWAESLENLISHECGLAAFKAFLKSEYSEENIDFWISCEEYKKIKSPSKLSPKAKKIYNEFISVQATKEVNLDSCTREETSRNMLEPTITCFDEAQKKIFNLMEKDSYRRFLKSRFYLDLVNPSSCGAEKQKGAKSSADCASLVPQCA

`Cc1cccc(N2CCN(C(=O)Cn3sc4nc(C)cc(C)c4c3=O)CC2C)c1` (stereo not drawn) was tested, and the EC50 was > 30000 nM (inactive).
In the case of `Cc1[nH]n(-c2ccccc2)c(=S)c1C=NCCCN=Cc1c(C)[nH]n(-c2ccccc2)c1=S`, the EC50 was > 30000 nM (inactive).
For `CC(=O)OCCCNc1cc(Sc2nc3ccccc3s2)c2nonc2c1[N+](=O)[O-]`, the EC50 was > 30000 nM (inactive).
For `CC(NC(=O)c1sc2cc([N+](=O)[O-])ccc2c1Cl)C(C)(C)C` (stereo not drawn), the EC50 was > 30000 nM (inactive).

For `NS(=O)(=O)c1ccc(N/N=C/c2ccc(O)c(O)c2O)c([N+](=O)[O-])c1`, the pEC50 was 5.92.

Same assay, conditions: bead-based flow cytometry, RGS4-AF488 Galphao binding; measured here: Ki calculated from EC50

First: COc1ccc(C2=CC(=O)C=CC2=O)cc1
Second: O=c1c2ccccc2sn1-c1ccccc1
The pKi of the first is 0.65 log units lower: 6.31 for the first, 6.96 for the second. The second binds more tightly here.

Going from `Cc1cc(Cl)ccc1N=c1ssnc1Cl` to `Cc1cccc(N2CCN(C(=O)COc3nsc4nc(C)cc(C)c34)CC2C)c1` (stereo not drawn), the pKi falls from 6.59 to 5.23 (1.36 log units). The first binds more tightly here.

Going from `O=c1c2ccccc2sn1-c1ccc(S(=O)(=O)N2CCCC2)cc1` to `Cc1[nH]n(-c2ccccc2)c(=S)c1C=Nc1cccc([N+](=O)[O-])c1`, the pKi falls from 6.57 to 5.03 (1.54 log units).

Going from `CCN=c1scc(C)n1/N=C/c1ccc(O)c(O)c1O` to `CN=c1scc(C)n1/N=C/c1ccc(O)c(O)c1O`, the pKi rises from 5.52 to 5.84 (0.32 log units).

`CN1CCN(C2=C(Cl)C(=O)C(c3cnc(N4CCCCC4)s3)=C(Cl)C2=O)CC1` and `O=C1C(Cl)=C(N2CCCCC2)C(=O)C(Cl)=C1c1cnc(N2CCCCC2)s1` are within 0.2 log units of each other in pKi: 6.54 for the first, 6.64 for the second.

Compared with `CCC(=O)NC(c1ccc(C)cc1)c1cc([N+](=O)[O-])c2cccnc2c1O` (stereo not drawn), `NS(=O)(=O)c1ccc(N/N=C/c2ccc(O)c(O)c2O)c([N+](=O)[O-])c1` is 0.74 log units higher in pKi: 5.25 for the first, 5.99 for the second. The second binds more tightly here.

Going from `O=C(COc1ccccc1C(=O)N/N=C/c1ccc(O)c(O)c1)N/N=C/c1ccc(O)c(O)c1` to `CCN(CC)S(=O)(=O)c1cccc(C(=O)N/N=C/c2ccc(O)c(O)c2O)c1`, the pKi falls from 6.85 to 6.27 (0.58 log units).

Going from `O=C(Cc1csc(N2CCOCC2)n1)N/N=C/c1ccc(O)c(O)c1O` to `O=C(NCCCN1CCOCC1)c1sc2cc([N+](=O)[O-])ccc2c1Cl`, the pKi falls from 6.03 to 5.07 (0.96 log units).

`CCN(CC)S(=O)(=O)c1cccc(-c2n[nH]c(=S)n2/N=C/c2ccc(C(=O)OC)cc2)c1` and `CCOC(=O)c1sc(NC(=O)CSc2nnc(Cc3ccccc3)o2)c(C#N)c1C` are within 0.2 log units of each other in pKi: 5.09 for the first, 5.18 for the second.
